# Assay outcomes as filed in PubChem.
# Shown are actives, neighbours in structure and some others; about 1.3% of the full set was active somewhere.
# Tb hexokinase – Trypanosoma brucei hexokinase 1 inhibitors, primary screen, biochemical, G6PDH-coupled NADH absorbance, MLSCN library | hexokinase 1 [Trypanosoma brucei] | recombinant TbHK1, G6PDH-coupled NADH A340 | inhibition, % at 10 µM | hit rate 0.11% among 220,000;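 active means inhibition of 50% or more in the single-dose primary screen; inactive means inhibition below 50%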
# HKDC1 inh – HKDC1 hexokinase inhibitors, primary screen, biochemical, fluorescence, uHTS. recombinant HKDC1, G6PDH/diaphorase resazurin coupled fluorescence. inhibition, % at 20 µM. hit rate 0.16% among 340,000. Q2TB90;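 active means inhibition above about 35% when tested at 20 µM, limit read from the data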;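 further: plate controls were DMSO wells with enzyme for no effect and DMSO wells lacking enzyme for full effect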
# Target sequence (Q2TB90 whole entry, looked up): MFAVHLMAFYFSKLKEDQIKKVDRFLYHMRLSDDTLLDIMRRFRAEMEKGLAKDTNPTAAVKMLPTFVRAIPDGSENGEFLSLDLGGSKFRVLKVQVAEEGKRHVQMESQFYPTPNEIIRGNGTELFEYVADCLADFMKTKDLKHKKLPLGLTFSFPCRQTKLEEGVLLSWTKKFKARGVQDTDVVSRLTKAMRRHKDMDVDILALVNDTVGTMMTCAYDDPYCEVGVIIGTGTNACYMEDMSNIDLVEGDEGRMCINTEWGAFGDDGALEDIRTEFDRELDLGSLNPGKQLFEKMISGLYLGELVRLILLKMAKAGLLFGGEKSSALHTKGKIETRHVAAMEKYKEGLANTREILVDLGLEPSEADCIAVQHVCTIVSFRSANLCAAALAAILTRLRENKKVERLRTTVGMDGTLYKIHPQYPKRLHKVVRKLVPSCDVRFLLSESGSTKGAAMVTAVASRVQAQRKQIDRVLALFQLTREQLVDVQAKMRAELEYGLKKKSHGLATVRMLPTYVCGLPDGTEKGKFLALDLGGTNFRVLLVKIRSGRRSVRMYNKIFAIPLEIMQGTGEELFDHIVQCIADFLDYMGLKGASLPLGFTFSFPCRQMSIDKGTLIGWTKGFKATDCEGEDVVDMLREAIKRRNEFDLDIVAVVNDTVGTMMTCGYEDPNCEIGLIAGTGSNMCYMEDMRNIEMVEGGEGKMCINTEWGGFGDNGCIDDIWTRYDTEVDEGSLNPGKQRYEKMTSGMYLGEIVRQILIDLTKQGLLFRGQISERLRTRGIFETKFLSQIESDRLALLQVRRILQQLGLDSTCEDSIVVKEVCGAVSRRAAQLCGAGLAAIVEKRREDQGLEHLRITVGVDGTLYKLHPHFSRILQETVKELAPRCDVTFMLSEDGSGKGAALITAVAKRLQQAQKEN
#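 Test system: recombinant HKDC1 (HK5) hexokinase enzyme, produced in-house / Doses: 20 µM test compound, 1% DMSO / Timing: 90 min, room temperature / Detection: G6PDH/diaphorase-coupled fluorescence, 1 mM NADP, 100 µM resazurin, 525/613 nm / Control set: DMSO wells with and without enzyme mix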
# Diaph act CS – compounds boosting diaphorase resazurin reduction – biochemical, uHTS, resorufin fluorescence, counter-screen for diaphorase-coupled primary assays, primary screen; Diaphorase/resazurin coupled assay, 16 min; active compounds read high; 1 = vehicle wells, 0 = NADH-free wells; hit rate 0.005% among 190,000; activation factor at 20 µM; AID 1229, 2008;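 active means diaphorase activity raised at least twofold by the compound at 20 µM; inactive means activation factor below 2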
#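 Assay system: Purified diaphorase enzyme from Clostridium kluyveri | Amount: Enzyme 0.07 U/mL final | Dosing: Compound 20 µM once, DMSO 1% | Timing: 16 min reaction at room temperature | Detection: Fluorescence, excitation 544 nm and emission 590 nm | Evaluation: Higher resorufin formation from activation or reduction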
# PfG6PD inh – PfG6PD enzyme inhibitors, primary screen, biochemical, fluorescence intensity, uHTS; PfGluPho enzyme, NADPH resazurin-diaphorase fluorescence; inhibition, % at 20 µM; hit rate 0.78% among 350,000;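 active means inhibition reaching at least a set limit at 20 µM in the primary screen, cut at about 59% in these data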;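 further: 0% = DMSO wells with substrate and 100% = DMSO wells lacking glucose-6-phosphate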
# Diaphorase inh – diaphorase inhibitors and chemical oxidizers, primary screen, counter-screen for diaphorase-coupled primary assays, biochemical, uHTS, resorufin fluorescence | AID 1217, 2008 | inhibition, % at 20 µM | hit rate 0.69% among 190,000 | diaphorase resazurin-to-resorufin fluorescence, NADH, 16 min; bacterial (C. kluyveri) enzyme, not human;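 active means primary screen inhibition at 20 µM above a set limit, cut at about 50% in these data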;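 further: plate controls were DMSO with full reaction for no effect and wells lacking NADH for full effect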
#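 Test system: diaphorase enzyme from Clostridium kluyveri; amount: diaphorase at 0.14 U/mL in enzyme working solution; detection: fluorescence of resorufin formed from resazurin, Ex 544/Em 590 nm; times: reaction incubation of 16 min at room temperature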
# G6PDH counter – L. mesenteroides G6PDH inhibitors, counter-screen for G6PDH-coupled screening assays, biochemical, Leuconostoc mesenteroides enzyme; inhibition, % at 5 µM; hit rate 0.12% among 200,000; Purified L. mesenteroides G6PDH, diaphorase/resazurin coupled fluorescence, 45 min; glucose-6-phosphate dehydrogenase [Leuconostoc mesenteroides]; AID 1020, 2008; in the data active means inhibition above about 50%
# * hit, by the source's call; x = no result shown.
SMILES,Tb hexokinase,HKDC1 inh,Diaph act CS,PfG6PD inh,Diaphorase inh,G6PDH counter
O=C(CCl)Nc1ccccc1Sc1ccc(Cl)cc1,-8,12,0.9,87*,6,17
CCOc1ccc(-c2c(=O)n(OCC)c3ccccc3[n+]2[O-])cc1,x,4,x,-10,x,x
Oc1c(C(c2ccccc2Cl)N2CCCC2)ccc2cccnc12 (stereo not given),-1,-31,0.4,-4,55*,8
CCN1CCN(C(=S)Nc2ccc(Cl)c(Cl)c2)CC1,6,-2,0.9,6,11,12
O=C(O)CCNc1cc2ccccc2cc1C(=O)O,-2,12,0.4,52,65*,40
O=C1C2C3C=CC(CO)(O3)C2C(=O)N1c1ccccc1-c1ccccc1 (stereo not given),2,-4,0.8,82*,17,-2
COc1ccc(C=Nc2ccc3[nH]ncc3c2)c(O)c1,-7,10,0.3,22,66*,40
COc1ccc(OC)c(Nc2cc(C)c3ccccc3n2)c1,x,6,x,15,x,x
CC(=O)Oc1c(C)cc(O)c2ccccc12,2,x,0.7,x,33,51*
O=C(NCc1ccco1)c1cnn2c(C(F)(F)F)cc(-c3cccs3)nc12,3,0,0.4,7,58*,9
O=[N+]([O-])C1=CC=C2C(=NC3(CCCCC3)N2O)C1=NC1CCCCC1,-2,26,0.2,15,83*,26
COc1cc(/C=C2\SC(=O)NC2=O)ccc1Oc1ccc([N+](=O)[O-])cc1[N+](=O)[O-],-6,2,0.4,9,59*,-8
On1c2c(c3c4nonc4ccc31)CCCC2,-8,x,0.4,x,56*,47
CCOC(=O)N1CCN(C(=O)C2CCN(S(=O)(=O)N3CCC4(CC3)OCCO4)CC2)CC1,x,-2,x,-12,x,x
CCc1ccc2[nH]c(=O)c(C3C(C#N)=C(N)Oc4c3ccc3cccnc43)cc2c1 (stereo not given),-6,-13,0.5,-2,52*,10
COc1cccc(Nc2nnc(SCC(=O)Nc3sccc3C(N)=O)s2)c1,-2,3,0.7,20,31,8
COC(=O)CCC1(C(N)=O)CCC(=O)c2ccccc21 (stereo not given),x,-4,x,30,x,x
CC1=CC(C)(C)Nc2ccc(OS(=O)(=O)c3ccc(C)cc3)cc21,-5,-1,0.5,57,50*,24
c1ccc2c3c(cc(N4CCOCC4)c2c1)OC1(N2CCOCC2)CCCCC1O3 (stereo not given),-5,18,0.7,42,25,50*
Cc1ccc(COn2c(-c3ccc(Cl)cc3)nc3ccc([N+](=O)[O-])cc32)cc1,-24,0,0.8,53,23,8
Nc1scc2c(C(=O)N/N=C/c3ccc(Cl)cc3)nn(-c3ccccc3)c(=O)c12,-5,19,0.2,56,75*,20
CN1CCN(c2ccc(Cl)cc2NC(=O)/C=C/c2ccc(F)cc2)CC1,-2,-4,1,21,2,-5
CCOC(=O)c1cnc(-c2ccccc2)nc1N1CCOCC1,-9,0,0.9,-15,14,11
COc1ccc2c(c1)CCc1c(C(=O)N3CCOCC3)noc1-2,-10,-10,0.8,0,15,12
CCOc1cc2c(C#N)c(N3CCCCC3)nc(N)c2c(N)n1,-8,19,0.4,27,58*,47
SMILES,Tb hexokinase,HKDC1 inh,Diaph act CS,PfG6PD inh,Diaphorase inh,G6PDH counter
O=C1/C(=C/c2ccco2)SC(=S)N1C1CCS(=O)(=O)C1 (stereo not given),-6,-3,0.4,7,61*,13
O=C(c1ccc(S(=O)(=O)N2CCOCC2)cc1)N1CCc2ccccc21,x,1,x,-2,x,x
O=C(Cc1ccccc1)NCC(=O)OCC(=O)c1cccc([N+](=O)[O-])c1,-4,-3,1,-16,4,-2
CC(C)CN1CC(C)C(=O)NC1=S (stereo not given),x,-6,x,16,x,x
CC(=O)C(Cc1ccccc1)NC(=O)COC(=O)c1cccc(C)c1[N+](=O)[O-] (stereo not given),x,6,x,9,x,x
CN(C)c1ccc(NC2=C(Cl)C(=O)c3ccccc3C2=O)cc1,-3,-21,0.7,29,27,51*
NS(=O)(=O)c1ccc(CCNC(=O)COC(=O)CCSc2ccc(Cl)cc2)cc1,-3,3,0.9,6,5,9
Cc1cc(C)c2c(=O)n3c(nc2c1)C(Cc1ccccc1)NC(=O)c1cc2ccccc2cc1-3 (stereo not given),x,x,x,-9,x,x
CCCCn1c(N)c(C(=S)NC(=O)CC(C)(C)C)c(=O)n(C)c1=O,2,27,0.4,-18,62*,-6
O=C(NC1CCCC1)c1sc(=S)n2c1[nH]c(=O)c1ccccc12,-5,21,0.4,5,61*,10
CC(C)N=c1scc(-c2cccs2)n1/N=C/c1ccc(O)c(O)c1O,15,18,0.3,50,66*,-11
O=C(O)CCCN1C(=O)/C(=C\c2ccco2)SC1=S,-4,5,0.4,-12,59*,14
CC1=C(OC(=O)C(C)(C)C)C(C)(C)C(c2ccccc2)OC1=O (stereo not given),30,10,0.8,-22,17,14
Cc1ccc(CNC(=O)c2ccc3c(=O)[nH]c4c(C(=O)NCC5CCCO5)sc(=S)n4c3c2)cc1 (stereo not given),-8,23,0.2,-4,79*,5
N#Cc1c(NCCO)nc(NCc2ccccc2)c2c1CCN(Cc1ccccc1)C2,-11,2,0.4,30,59*,38
C=CCc1cc(/C=C/c2nc(O)c([N+](=O)[O-])c(=O)[nH]2)cc(OC)c1O,-11,11,0.3,30,71*,5
CON=C1C=C(C)C(=O)C(C)=C1C,x,0,x,3,x,x
COC(=O)c1cc(S(=O)(=O)N2CCN(c3cccc(C)c3C)CC2)c[nH]1,x,-1,x,-5,x,x
CCC(=O)N1CCN(c2ccc(NC(=S)NC(=O)COc3ccccc3)cc2)CC1,-15,-7,0.4,-1,64*,9
Nc1ccc(Oc2ccc3nc(-c4ccccc4)c(-c4ccccc4)nc3c2)cc1,-10,-1,0.7,19,26,2
COc1ccc(-c2[nH]nc3nc(N4CCN(C(=O)c5ccoc5)CC4)cc(C(F)(F)F)c23)cc1,x,x,x,28,x,x
O=C(COc1ccccc1C(=O)N/N=C\c1ccc(O)c(O)c1)N/N=C/c1ccc(O)c(O)c1,-5,19,0.3,38,70*,1
